From ChEMBL document CHEMBL1687913, “Structure-activity relationship, conformational and biological studies of temporin L analogues” (J Med Chem, 2011)
≈ marks a conversion by molar mass, not a printed value. Where a SMILES comes first, the peptide text is derived from it. [ ]: non-standard residue; d: D form. Orn = NCCC[C@H](N)C(=O)O

Key:
Acinetobacter baumannii = assay: Antibacterial activity against Acinetobacter baumannii ATCC 19606 after 18 to 20 hrs by microbroth dilution method; format: functional
Procedure, shortened: (§1)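 CLSI microbroth dilution, adapted. Mid-log bacteria, 2 × 10^6 CFU/mL in Mueller-Hinton broth, mixed 1:1 with MH broth holding peptide in serial 2-fold dilutions in 20% ethanol (0.75-48 μM). Incubated 18-20 h at 37 °C; growth read as A600. MIC is the lowest concentration giving 100% growth inhibition.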

[1] = test system: Staphylococcus epidermidis; assay: Antibacterial activity against Staphylococcus epidermidis ATCC 12228 after 18 to 20 hrs by microbroth dilution method; format: functional; procedure, shortened: as §1
Saccharomyces cerevisiae = assay: Antifungal activity against Saccharomyces cerevisiae after 18 to 20 hrs by microbroth dilution method; format: functional
Procedure, shortened: (§2)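 Yeasts tested by adapted CLSI microbroth dilution in Winge medium. Peptide given in serial 2-fold dilutions (0.75-48 μM, made in 20% ethanol). Incubation 18-20 h at 30 °C, read at A600. MIC taken as the concentration giving complete (100%) growth inhibition.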

Enterococcus faecalis = assay: Antibacterial activity against Enterococcus faecalis ATCC 29212 after 18 to 20 hrs by microbroth dilution method; format: functional; procedure, shortened: as §1
Pseudomonas syringae = assay: Antibacterial activity against Pseudomonas syringae pv tobaci after 18 to 20 hrs by microbroth dilution method; format: functional; procedure, shortened: as §1
[2] = test system: Yersinia pseudotuberculosis; assay: Antibacterial activity against Yersinia pseudotuberculosis YPIII after 18 to 20 hrs by microbroth dilution method; format: functional
Procedure, shortened: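 Broth microdilution adapted from CLSI. Mid-log bacteria at 2 × 10^6 CFU/mL in Mueller-Hinton broth were mixed 1:1 with MH broth containing peptide in serial 2-fold dilutions (peptide in 20% ethanol), 0.75-48 μM. Plates were incubated 18-20 h at 37 °C and growth was read as A600. MIC is the concentration giving 100% growth inhibition.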

Streptococcus pyogenes = assay: Antibacterial activity against Streptococcus pyogenes ATCC 21547 after 18 to 20 hrs by microbroth dilution method; format: functional; procedure, shortened: as §1
Staphylococcus capitis = assay: Antibacterial activity against Staphylococcus capitis after 18 to 20 hrs by microbroth dilution method; format: functional; procedure, shortened: as §1
Staphylococcus aureus [3] = assay: Antibacterial activity against Staphylococcus aureus ATCC 25923 after 18 to 20 hrs by microbroth dilution method; format: functional; procedure, shortened: as §1
[4] = Toxicity in human erythrocytes assessed as hemolysis at 6 uM after 40 mins; format: cell-based, Erythrocyte; conditions: read-out: Activity
Procedure, shortened: (§3)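 Human red blood cells suspended in 0.9% (w/v) NaCl and incubated 40 min at 37 °C with gentle mixing with serial 2-fold peptide dilutions (peptide predissolved in 20% ethanol). Spun 5 min at 900g; supernatant read at 415 nm. Cells lysed in distilled water set the 100% lysis reference.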

Escherichia coli [5] = assay: Antibacterial activity against Escherichia coli D21 after 18 to 20 hrs by microbroth dilution method; format: functional; procedure, shortened: as §1
Pseudomonas aeruginosa [6] = assay: Antibacterial activity against Pseudomonas aeruginosa ATCC 27853 after 18 to 20 hrs by microbroth dilution method; format: functional; procedure, shortened: as §1
[7] = Toxicity in human erythrocytes assessed as hemolysis at 3 uM after 40 mins; format: cell-based, Erythrocyte; conditions: read-out: Activity; procedure, shortened: as §3
[8] = Toxicity in human erythrocytes assessed as hemolysis at 1.5 uM after 40 mins; format: cell-based, Erythrocyte; conditions: read-out: Activity; procedure, shortened: as §3
[9] = Toxicity in human erythrocytes assessed as hemolysis at 12 uM after 40 mins; format: cell-based, Erythrocyte; conditions: read-out: Activity; procedure, shortened: as §3
Staphylococcus aureus [10] = assay: Antibacterial activity against Staphylococcus aureus Cowan I after 18 to 20 hrs by microbroth dilution method; format: functional; procedure, shortened: as §1
Acinetobacter junii = assay: Antibacterial activity against […] Acinetobacter junii RT-4 after 18 to 20 hrs by microbroth dilution method; format: functional; procedure, shortened: as §1
Pseudomonas aeruginosa [11] = assay: Antibacterial activity against Pseudomonas aeruginosa ATCC 15692 after 18 to 20 hrs by microbroth dilution method; format: functional; procedure, shortened: as §1
Candida albicans = assay: Antifungal activity against Candida albicans ATCC 10231 after 18 to 20 hrs by microbroth dilution method; format: functional; procedure, shortened: as §2
Priestia megaterium = assay: Antibacterial activity against Bacillus megaterium Bm11 after 18 to 20 hrs by microbroth dilution method; format: functional; procedure, shortened: as §1
Escherichia coli [12] = assay: Antibacterial activity against Escherichia coli ATCC 25922 after 18 to 20 hrs by microbroth dilution method; format: functional; procedure, shortened: as §1
[13] = test system: Schizosaccharomyces pombe; assay: Antifungal activity against Schizosaccharomyces pombe after 18 to 20 hrs by microbroth dilution method; format: functional; procedure, shortened: as §2
[14] = Toxicity in human erythrocytes assessed as hemolysis at 24 uM after 40 mins; format: cell-based, Erythrocyte; conditions: read-out: Activity; procedure, shortened: as §3

| SMILES | MIC (Acinetobacter baumannii) [µM] | MIC [1] [µM] | MIC (Saccharomyces cerevisiae) [µM] | MIC (Enterococcus faecalis) [µM] | MIC (Pseudomonas syringae) [µM] | MIC [2] [µM] | MIC (Streptococcus pyogenes) [µM] | MIC (Staphylococcus capitis) [µM] | MIC (Staphylococcus aureus [3]) [µM] | hemolysis at 40 min, 6 µM [4] [%] | MIC (Escherichia coli [5]) [µM] | MIC (Pseudomonas aeruginosa [6]) [µM] | hemolysis at 40 min, 3 µM [7] [%] | hemolysis at 40 min, 1.5 µM [8] [%] | hemolysis at 40 min, 12 µM [9] [%] | MIC (Staphylococcus aureus [10]) [µM] | MIC (Acinetobacter junii) [µM] | MIC (Pseudomonas aeruginosa [11]) [µM] | MIC (Candida albicans) [µM] | MIC (Priestia megaterium) [µM] | further results |
| --- | --- | --- | --- | --- | --- | --- | --- | --- | --- | --- | --- | --- | --- | --- | --- | --- | --- | --- | --- | --- | --- |
| CC[C@H](C)[C@H](NC(=O)[C@H](CCCNC(=N)N)NC(=O)[C@H]1CCCN1C(=O)[C@H](CC(C)C)NC(=O)[C@H](Cc1ccccc1)NC(=O)[C@H](CCCCN)NC(=O)[C@H](CO)NC(=O)[C@H](Cc1ccccc1)NC(=O)[C@H](Cc1c[nH]c2ccccc12)NC(=O)[C@@H]1CCCN1C(=O)[C@@H](NC(=O)[C@@H](N)Cc1ccccc1)C(C)C)C(=O)N[C@@H](CC(C)C)C(N)=O | 48 (≈ 79.2 µg/mL) | 12 (≈ 19.8 µg/mL) | 12 (≈ 19.8 µg/mL) | 48 (≈ 79.2 µg/mL) | > 48 | 24 (≈ 39.6 µg/mL) | 24 (≈ 39.6 µg/mL) | 24 (≈ 39.6 µg/mL) | 48 (≈ 79.2 µg/mL) | 0.6 | 48 (≈ 79.2 µg/mL) | > 48 | 1.5 | 0.4 | 2 | 24 (≈ 39.6 µg/mL) | 24 (≈ 39.6 µg/mL) | > 48 | 24 (≈ 39.6 µg/mL) | 3 (≈ 4.95 µg/mL) | MIC (Escherichia coli [12]): 24 µM (≈ 39.6 µg/mL); MIC [13]: 12 µM (≈ 19.8 µg/mL); hemolysis at 40 min, 24 µM [14]: 2.5% |
| CC[C@H](C)[C@H](NC(=O)[C@H](CCCNC(=N)N)NC(=O)CNC(=O)[C@H](CC(C)C)NC(=O)[C@H](Cc1ccccc1)NC(=O)[C@H](CCCCN)NC(=O)[C@H](CO)NC(=O)[C@H](Cc1ccccc1)NC(=O)[C@H](Cc1c[nH]c2ccccc12)NC(=O)[C@@H]1CCCN1C(=O)[C@@H](NC(=O)[C@@H](N)Cc1ccccc1)C(C)C)C(=O)N[C@@H](CC(C)C)C(N)=O (H-FVPWFSKFLGRIL-NH2) | 6 (≈ 9.65 µg/mL) | 1.5 (≈ 2.41 µg/mL) | 6 (≈ 9.65 µg/mL) | 6 (≈ 9.65 µg/mL) | 6 (≈ 9.65 µg/mL) | 3 (≈ 4.83 µg/mL) | 6 (≈ 9.65 µg/mL) | 1.5 (≈ 2.41 µg/mL) | 3 (≈ 4.83 µg/mL) | 10 | 12 (≈ 19.3 µg/mL) | > 48 | 6 | 4.5 | 42 | 1.5 (≈ 2.41 µg/mL) | 6 (≈ 9.65 µg/mL) | 24 (≈ 38.6 µg/mL) | 6 (≈ 9.65 µg/mL) | 1.5 (≈ 2.41 µg/mL) | MIC (Escherichia coli [12]): 24 µM (≈ 38.6 µg/mL); MIC [13]: 3 µM (≈ 4.83 µg/mL); hemolysis at 40 min, 24 µM [14]: 92% |
| CC[C@H](C)[C@H](NC(=O)[C@H](CCCN)NC(=O)CNC(=O)[C@H](CC(C)C)NC(=O)[C@H](Cc1ccccc1)NC(=O)[C@H](CCCCN)NC(=O)[C@H](CO)NC(=O)[C@H](Cc1ccccc1)NC(=O)[C@H](Cc1c[nH]c2ccccc12)NC(=O)[C@@H]1CCCN1C(=O)[C@@H](NC(=O)[C@@H](N)Cc1ccccc1)C(C)C)C(=O)N[C@@H](CC(C)C)C(N)=O (H-FVPWFSKFLG[Orn]IL-NH2) | 12 (≈ 18.8 µg/mL) | 6 (≈ 9.4 µg/mL) | 6 (≈ 9.4 µg/mL) | 12 (≈ 18.8 µg/mL) | 12 (≈ 18.8 µg/mL) | 6 (≈ 9.4 µg/mL) | 6 (≈ 9.4 µg/mL) | 6 (≈ 9.4 µg/mL) | 12 (≈ 18.8 µg/mL) | 2 | 24 (≈ 37.6 µg/mL) | 48 (≈ 75.2 µg/mL) | 1 | 0.7 | 12 | 3 (≈ 4.7 µg/mL) | 6 (≈ 9.4 µg/mL) | 48 (≈ 75.2 µg/mL) | 6 (≈ 9.4 µg/mL) | 6 (≈ 9.4 µg/mL) | MIC (Escherichia coli [12]): 12 µM (≈ 18.8 µg/mL); MIC [13]: 12 µM (≈ 18.8 µg/mL); hemolysis at 40 min, 24 µM [14]: 72% |
| CC[C@H](C)[C@H](NC(=O)[C@H](CCCCN)NC(=O)CNC(=O)[C@H](CC(C)C)NC(=O)[C@H](Cc1ccccc1)NC(=O)[C@H](CCCCN)NC(=O)[C@H](CO)NC(=O)[C@H](Cc1ccccc1)NC(=O)[C@H](Cc1c[nH]c2ccccc12)NC(=O)[C@H](CCC(N)=O)NC(=O)[C@@H](NC(=O)[C@@H](N)Cc1ccccc1)C(C)C)C(=O)N[C@@H](CC(C)C)C(N)=O (H-FVQWFSKFLGKIL-NH2) | 6 (≈ 9.67 µg/mL) | 6 (≈ 9.67 µg/mL) | 6 (≈ 9.67 µg/mL) | 12 (≈ 19.3 µg/mL) | 24 (≈ 38.7 µg/mL) | 6 (≈ 9.67 µg/mL) | 6 (≈ 9.67 µg/mL) | 6 (≈ 9.67 µg/mL) | 6 (≈ 9.67 µg/mL) | 14 | 24 (≈ 38.7 µg/mL) | 48 (≈ 77.4 µg/mL) | 5 | 2.6 | 59 | 12 (≈ 19.3 µg/mL) | 6 (≈ 9.67 µg/mL) | 24 (≈ 38.7 µg/mL) | 12 (≈ 19.3 µg/mL) | 3 (≈ 4.84 µg/mL) | MIC (Escherichia coli [12]): 12 µM (≈ 19.3 µg/mL); MIC [13]: 6 µM (≈ 9.67 µg/mL); hemolysis at 40 min, 24 µM [14]: 100% |
| CC[C@H](C)[C@H](NC(=O)[C@H](CCCN)NC(=O)CNC(=O)[C@H](CC(C)C)NC(=O)[C@H](Cc1ccccc1)NC(=O)[C@H](CCCCN)NC(=O)[C@H](CO)NC(=O)[C@H](Cc1ccccc1)NC(=O)[C@H](Cc1c[nH]c2ccccc12)NC(=O)[C@H](CCC(N)=O)NC(=O)[C@@H](NC(=O)[C@@H](N)Cc1ccccc1)C(C)C)C(=O)N[C@@H](CC(C)C)C(N)=O (H-FVQWFSKFLG[Orn]IL-NH2) | 12 (≈ 19.2 µg/mL) | 3 (≈ 4.79 µg/mL) | 12 (≈ 19.2 µg/mL) | 6 (≈ 9.59 µg/mL) | 12 (≈ 19.2 µg/mL) | 3 (≈ 4.79 µg/mL) | 24 (≈ 38.4 µg/mL) | 3 (≈ 4.79 µg/mL) | 3 (≈ 4.79 µg/mL) | 22 | 12 (≈ 19.2 µg/mL) | 24 (≈ 38.4 µg/mL) | 7 | 3 | 62 | 1.5 (≈ 2.4 µg/mL) | 12 (≈ 19.2 µg/mL) | 24 (≈ 38.4 µg/mL) | 6 (≈ 9.59 µg/mL) | 1.5 (≈ 2.4 µg/mL) | MIC (Escherichia coli [12]): 12 µM (≈ 19.2 µg/mL); MIC [13]: 12 µM (≈ 19.2 µg/mL); hemolysis at 40 min, 24 µM [14]: 89% |
